Assays:
[1] = biological target: T1, Sodium/glucose cotransporter 2 (Homo sapiens, UniProt P31639); test: Inhibition of human recombinant SGLT2 expressed in CHO cells by liquid scintillation counting; type: cell-based
T1 sequence (P31639 whole entry): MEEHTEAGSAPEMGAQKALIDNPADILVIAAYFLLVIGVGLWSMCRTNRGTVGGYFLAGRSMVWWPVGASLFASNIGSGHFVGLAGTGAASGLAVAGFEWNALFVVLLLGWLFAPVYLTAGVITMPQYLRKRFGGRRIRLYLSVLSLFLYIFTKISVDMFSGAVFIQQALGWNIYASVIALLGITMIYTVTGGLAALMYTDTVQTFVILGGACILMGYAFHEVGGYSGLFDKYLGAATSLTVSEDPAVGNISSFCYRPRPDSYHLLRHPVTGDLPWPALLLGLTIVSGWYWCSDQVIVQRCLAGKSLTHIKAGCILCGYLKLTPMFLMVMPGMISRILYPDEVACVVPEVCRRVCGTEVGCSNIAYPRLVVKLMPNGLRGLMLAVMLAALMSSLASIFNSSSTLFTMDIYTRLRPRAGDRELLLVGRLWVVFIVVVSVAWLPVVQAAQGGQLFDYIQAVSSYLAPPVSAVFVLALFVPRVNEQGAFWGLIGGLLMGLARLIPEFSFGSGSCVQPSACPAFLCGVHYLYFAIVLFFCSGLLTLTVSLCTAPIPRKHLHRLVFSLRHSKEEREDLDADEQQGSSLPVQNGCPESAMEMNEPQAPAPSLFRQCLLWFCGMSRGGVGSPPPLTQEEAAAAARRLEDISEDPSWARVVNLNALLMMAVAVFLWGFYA
Outline: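 hSGLT2 cloned from human kidney cDNA; stable clones selected by G418 resistance. Preincubated 10 min at 37 °C in sodium-free choline buffer pH 7.4. Then 2 h at 37 °C in Na⁺ uptake buffer with 1 mM unlabeled AMG plus ¹⁴C-AMG and inhibitor or DMSO. Washed, radioactivity counted; IC50 by nonlinear regression.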

[2] = Cmax in Sprague-Dawley rat at 5 mg/kg, po; type: ADME, organism-based; design: dose 5 mg/kg, route oral; settings: in vivo
[3] = system: Rattus norvegicus; test: Effect on urinary glucose excretion in normal fasted Sprague-Dawley rat at 10 mg/kg, po subsequently co-treated with glucose measured up to 24 hrs relative to untreated control; type: ADME, organism-based, Urine; design: dose 10 mg/kg, route oral; settings: in vivo
Outline: (§1)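 Overnight-fasted male SD rats placed in metabolism cages for 24 h baseline urine, then randomized and given single oral drug or vehicle followed by oral 50% aqueous glucose (2 g/kg). Urine collected 24 h, re-fed 1 h after glucose challenge. Urine volume measured and glucose determined enzymatically. Values normalized per 200 g body weight; means ± S.E.M., ANOVA with Dunnett's test.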

[4] = system: Rattus norvegicus; test: Effect on urine volume in normal fasted Sprague-Dawley rat at 10 mg/kg, po subsequently co-treated with glucose measured up to 24 hrs relative to untreated control; type: ADME, organism-based; design: dose 10 mg/kg, route oral; settings: in vivo; outline: as §1
[5] = system: Mus musculus; test: Antidiabetic activity in db/db mouse assessed as reduction in blood glucose level at 10 mg/kg, po after 4 hrs relative to untreated control; type: functional; design: scale not given: the % may be the effect or the level left
Outline: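 Diabetic db/db mice (n = 4 per group), randomized by weight and given single oral dose of vehicle or drug. Reduction versus vehicle controls at 4 h; means ± S.E.M., one-way ANOVA with Dunnett's test.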

[6] = Tmax in Sprague-Dawley rat at 5 mg/kg, po; type: ADME, organism-based; design: dose 5 mg/kg, route oral; settings: in vivo
[7] = Elimination half life in Sprague-Dawley rat at 5 mg/kg, po; type: ADME, organism-based; design: dose 5 mg/kg, route oral; settings: in vivo, read-out: beta t1/2 (converted)
[8] = Oral bioavailability in Sprague-Dawley rat at 5 mg/kg; type: ADME, organism-based; settings: in vivo
[9] = system: Rattus norvegicus; test: Effect on urinary glucose excretion in normal fasted Sprague-Dawley rat at 10 mg/kg, po subsequently co-treated with glucose measured up to 24 hrs relative to untreated control; settings: in vivo

| SMILES | IC50 [1] | other results |
| --- | --- | --- |
| CC(C)(C)c1nnc(Cc2cccc(C3O[C@H](CO)[C@@H](O)[C@H](O)[C@H]3O)c2)s1 (some centres not stated) | > 10 µM |  |
| Cc1noc(C)c1-c1nnc(Cc2cc([C@@H]3O[C@H](CO)[C@@H](O)[C@H](O)[C@H]3O)ccc2Cl)s1 | > 10 µM |  |
| CCCc1nnc(Cc2cccc([C@@H]3O[C@H](CO)[C@@H](O)[C@H](O)[C@H]3O)c2)s1 | 6.91 µM |  |
| CC(C)(c1ccc(Cl)cc1)c1nnc(Cc2cc(C3O[C@H](CO)[C@@H](O)[C@H](O)[C@H]3O)ccc2Cl)s1 (some centres not stated) | > 10 µM |  |
| OC[C@H]1O[C@@H](c2ccc(Cl)c(Cc3nnc(-c4ccco4)s3)c2)[C@H](O)[C@@H](O)[C@@H]1O |  | Cmax [2]: 50 ng/mL; fold change (FC) [3]: 100; fold change (FC) [4]: 1.4; Activity [5]: 72.8%; Tmax [6]: 19.8 min; half-life [7]: 51.6 min; bioavailability [8]: 7.7%; fold change (FC) [9]: 100 |
| COc1ccc(Cc2ccccc2O[C@@H]2O[C@H](CO)[C@@H](O)[C@H](O)[C@H]2O)cc1 [SERGLIFLOZIN A] | 0.00625 µM |  |
| CCc1noc(C)c1-c1nnc(Cc2cc([C@@H]3O[C@H](CO)[C@@H](O)[C@H](O)[C@H]3O)ccc2Cl)s1 | > 10 µM |  |
| OC[C@H]1OC(c2ccc(Cl)c(Cc3nnc(Cc4ccc(Cl)cc4)s3)c2)[C@H](O)[C@@H](O)[C@@H]1O (some centres not stated) | 2.39 µM |  |
| OC[C@H]1O[C@@H](c2ccc(Cl)c(Cc3nnc(-c4csc(-c5ccncc5)n4)s3)c2)[C@H](O)[C@@H](O)[C@@H]1O | 0.0726 µM |  |
| Cn1nc(-c2nnc(Cc3cc([C@@H]4O[C@H](CO)[C@@H](O)[C@H](O)[C@H]4O)ccc3Cl)s2)c2ccccc21 | 3.28 µM |  |

From ChEMBL document CHEMBL1157636, “Novel C-aryl glucoside SGLT2 inhibitors as potential antidiabetic agents: 1,3,4-Thiadiazolylmethylphenyl glucoside congeners” (Bioorg Med Chem, 2010)
